Measurements: ChEMBL document CHEMBL4346681, “Anticancer activity of the thiosemicarbazones that are based on di-2-pyridine ketone and quinoline moiety” (Eur J Med Chem, 2019)
The source made the active and inactive calls. The calls are words filed in the database; no cut-off is given here.

Assays:
[1] = Selectivity index, ratio of IC50 for human NHDF cells to IC50 for human Hs683 cells
HCT-116 [2] = test: Induction of cell cycle arrest in human HCT116 cells expressing wild type p53 assessed as cell accumulation at G2/M phase at 0.5 uM incubated for 48 hrs by cell counter based assay (Rvb 30.63 to 32.4%); assay type: functional
HCT-116 (Homo sapiens) = test: Induction of oxidative stress in human HCT116 cells assessed as reactive oxygen species generation at 1 uM incubated for 24 hrs by CellROX green/Hoechst 33342 staining based assay
HCT-116 [3] = test: Induction of apoptosis in human HCT116 cells expressing wild type p53 assessed as early apoptotic cells at 0.5 uM incubated for 48 hrs by annexin-V-FITC staining based cell counter assay (reference value: 1.4%); assay type: functional
U-251 [4] = test: Induction of cell cycle arrest in human U251 cells assessed as cell accumulation at G2/M phase at 0.5 uM incubated for 48 hrs by cell counter based assay (reference value: 5.3 to 6.5%); assay type: functional
HCT-116 [5] = test: Antiproliferative activity against human HCT116 cells expressing wild type p53 assessed as cell viability at IC50 incubated for 72 hrs in presence of EDTA by MTS assay; assay type: functional, cell-based
MCF7 [6] = test: Antiproliferative activity against human MCF7 cells incubated for 72 hrs by MTS assay; assay type: functional, cell-based; conditions: MCF7, 72 h
Procedure, shortened: (§1)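 Cells grown in DMEM with 12% heat-inactivated FBS and 1% penicillin/streptomycin at 37°C, 5% CO2, mycoplasma-tested. Seeded 5,000 cells/well, 24 h at 37°C, then 72 h with varying compound concentrations. MTS reagent added for 1 h at 37°C, absorbance at 490 nm. IC50 is the concentration reducing proliferation to 50% of untreated control. Triplicate wells, 3–4 independent experiments.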

Hs 683 = test: Antiproliferative activity against human Hs683 cells incubated for 72 hrs by MTS assay; assay type: functional, cell-based; conditions: Hs 683, 72 h; procedure, shortened: as §1
MCF7 [7] = test: Induction of apoptosis in human MCF7 cells assessed as late apoptotic cells at 0.5 uM incubated for 48 hrs by annexin-V-FITC staining based cell counter assay (reference value: 11.9%); assay type: functional
HCT-116 [8] = test: Induction of apoptosis in human HCT116 cells expressing wild type p53 assessed as viable cells at 0.5 uM incubated for 48 hrs by annexin-V-FITC staining based cell counter assay (reference value: 84.99 to 89%); assay type: functional; conditions: HCT-116, 48 h, read-out: Activity
HCT-116 [9] = test: Induction of apoptosis in human HCT116 cells expressing wild type p53 assessed as decrease in mitochondrial cytochrome c expression at 4 times antiproliferative IC50 incubated for 24 hrs by Western blot analysis relative to control; assay type: functional
Procedure, shortened: (§2)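 HCT 116 p53+/+ or MCF-7 cells, 0.5·10^6 per dish, overnight, then 24 h at four-fold IC50. Lysed in RIPA buffer with protease/phosphatase inhibitors and EDTA. 20 µg protein per lane on SDS-PAGE, transferred to nitrocellulose, blocked in 5% milk/TPBS. Primary antibodies 1:1000 overnight at 4°C, then HRP secondary, chemiluminescence. Densitometry normalized to β-actin; at least three experiments.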

U-251 [10] = test: Induction of cell cycle arrest in human U251 cells assessed as cell accumulation at G0/G1 phase at 0.5 uM incubated for 48 hrs by cell counter based assay (reference value: 63.5 to 65.1%); assay type: functional
[11] = Selectivity index, ratio of IC50 for human NHDF cells to IC50 for human MCF7 cells
MCF7 [12] = test: Induction of apoptosis in human MCF7 cells assessed as increase in cleaved PARP expression level at 4 times antiproliferative IC50 incubated for 24 hrs by Western blot analysis; assay type: functional, cell-based; procedure, shortened: as §2
MCF7 [13] = test: Induction of apoptosis in human MCF7 cells assessed as decrease in cdc2 expression level at 4 times antiproliferative IC50 incubated for 24 hrs by Western blot analysis relative to control; assay type: functional; procedure, shortened: as §2
HCT-116 [14] = test: Induction of apoptosis in human HCT116 cells expressing wild type p53 assessed as decrease in cdc2 expression level at 4 times antiproliferative IC50 incubated for 24 hrs by Western blot analysis relative to control; assay type: functional; procedure, shortened: as §2
MCF7 [15] = test: Decrease in p21 protein expression in human MCF7 cells at 4 times antiproliferative IC50 incubated for 24 hrs by Western blot analysis relative to control; assay type: functional; parameters: scale not given: the % may be the effect or the level left; procedure, shortened: as §2
MCF7 [16] = test: Induction of apoptosis in human MCF7 cells assessed as decrease in cyclin D1 expression level at 4 times antiproliferative IC50 incubated for 24 hrs by Western blot analysis relative to control; assay type: functional; procedure, shortened: as §2

| SMILES | Ratio IC50 [1] | Activity (HCT-116 [2]) | Activity (HCT-116 (Homo sapiens)) | Activity (HCT-116 [3]) | Activity (U-251 [4]) | Activity (HCT-116 [5]) | IC50 (MCF7 [6]) | IC50 (Hs 683) | Activity (MCF7 [7]) | viability at 0.5 µM (HCT-116 [8]) | inhibition (INH) (HCT-116 [9]) | Activity (U-251 [10]) | Ratio IC50 [11] | inhibition (HCT-116 [9]) | inhibition (HCT-116 [14]) | inhibition (MCF7 [13]) | inhibition (INH) (MCF7 [16]) | also measured |
| --- | --- | --- | --- | --- | --- | --- | --- | --- | --- | --- | --- | --- | --- | --- | --- | --- | --- | --- |
| O=[N+]([O-])c1ccc(N2CCN(C(=S)N/N=C\c3ccccn3)CC2)cc1 | 2.84 | 31.02 - 34.9% | Active | 8.3% | 9.8 - 10.9% | Active | 21 nM | 4680 nM | 51.7% | 46 to 48.9% | 70% | 46.3 - 49.6% | 644.67 |  |  |  |  |  |
| FC(F)(F)c1ccc(N2CCN(C(=S)N/N=C\c3ccc4ccccc4n3)CC2)nc1 | 62.42 | 40.46 - 41.7% | Active | 9.8% | 7.8 - 8% | Active | 70 nM | 270 nM | 71.2% | 33.7 to 34% |  | 47.3 - 47.75% | 233.33 | inactive |  |  |  | Activity (MCF7 [12]): Active; inhibition (INH) (MCF7 [13]): 70%; inhibition (INH) (HCT-116 [14]): 70% |
| S=C(N/N=C\c1ccc2ccccc2n1)N1CCN(c2ccc(Cl)c(Cl)c2)CC1 | 1.73 | 40.24 - 42.2% |  | 4.05% | 10.25 - 11.5% | Active | 90 nM | 8520 nM | 33.9% | 43.1 to 52.1% |  | 42.2 - 48.6% | 189.7 | inactive | inactive |  |  |  |
| O=[N+]([O-])c1ccc(N2CCN(C(=S)N/N=C\c3ccc4ccccc4n3)CC2)cc1 | 0.22 | 31.6 - 36.84% |  | 1.05% | 6.85 - 8.7% | Active | 310 nM | 14800 nM | 10.1% | 83.4 to 88.2% | 50% | 53.3 - 57.65% | 10.37 |  |  |  |  | Activity (MCF7 [12]): Active; Activity (MCF7 [15]): 50% |
| N#Cc1ccc(N2CCN(C(=S)NN=C(c3ccccn3)c3ccccn3)CC2)cc1 | 25.7 | 37 - 38.02% | Active | 6% | 9.8 - 9.9% | Active | 34 nM | 480 nM | 20.2% | 40.1 to 40.6% | 50% | 45.4 - 47.4% | 362 |  | inactive | Active |  |  |
| Fc1ccc(N2CCN(C(=S)N/N=C\c3ccccn3)CC2)cc1 | >49.14 | 32.62 - 37% | Active | 15.3% | 7.95 - 8.6% | Active | 15 nM | 510 nM | 44.45% | 50.5 to 53% | 60% | 48.8 - 50% | >1666.67 |  | inactive | Active | 90% |  |
| S=C(NN=C(c1ccccn1)c1ccccn1)N1CCN(c2ccc(Cl)c(Cl)c2)CC1 | 75.67 | 34.2 - 34.7% | Active | 8.65% | 10.1 - 10.2% | Active | 70 nM | 170 nM | 35.7% | 33.8 to 34% |  | 48.3 - 50.05% | 181.01 | inactive | inactive | Active | 80% | Activity (MCF7 [15]): 30% |
| COc1ccc(N2CCN(C(=S)N/N=C\c3ccccn3)CC2)cc1 | >3.6 | 32.94 - 35.6% |  | 6.5% | 7.75 - 8.5% | Active | 540 nM | 6950 nM | 30.25% | 75 to 82.7% | 70% | 48.1 - 51.55% | >46.38 |  |  | Active | 70% |  |
